Screens deposited in PubChem by Sanford-Burnham Center for Chemical Genomics.
LMPTP block – blocks human LMPTP phosphatase. recombinant LMPTP-A, OMFP fluorogenic substrate, fluorescence intensity. actives 0.22% (n = 360,000). inhibition, % at 20 µM;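 active = compounds that cut the enzyme signal by at least half of the control window in the single-dose screen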;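 note: plate controls were DMSO wells with enzyme plus substrate for no effect and substrate without enzyme for full effect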
Target sequence (P24666 whole entry, looked up): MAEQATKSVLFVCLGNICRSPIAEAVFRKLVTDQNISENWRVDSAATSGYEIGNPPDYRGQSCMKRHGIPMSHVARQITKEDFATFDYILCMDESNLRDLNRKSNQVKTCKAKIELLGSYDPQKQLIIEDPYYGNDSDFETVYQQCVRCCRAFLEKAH
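Test system: LMPTP-A phosphatase enzyme; input: 0.625 nM LMPTP-A final; reagent: OMFP substrate, 400 µM final; compound dosing: 20 µM single dose, 3% DMSO; incubation: 50 min dark incubation at room temperature; measured by: endpoint fluorescence intensity from OMFP dephosphorylation; measure: % inhibition relative to no-enzyme and uninhibited control wells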
DNMT1 inh – inhibitors of human DNMT1; actives 0.83% (n = 360,000); DNMT1 molecular beacon, Hinp1I cleavage, fluorescence; inhibition (reported as % activation of signal), % at 10 µM; in the data active = inhibition above about 50%
Rpn11 inh – Rpn11 (human) deubiquitinase inhibition | human 26S proteasome, Ub4-pepOG fluorescence polarization; 20S core pre-blocked with epoxomicin | actives 0.59% (n = 360,000) | inhibition, % at 20 µM;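 active = inhibition at 20 µM, scaled to each plate's controls, above about 33%, limit read from the data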
Target sequence (O00487 whole entry, looked up): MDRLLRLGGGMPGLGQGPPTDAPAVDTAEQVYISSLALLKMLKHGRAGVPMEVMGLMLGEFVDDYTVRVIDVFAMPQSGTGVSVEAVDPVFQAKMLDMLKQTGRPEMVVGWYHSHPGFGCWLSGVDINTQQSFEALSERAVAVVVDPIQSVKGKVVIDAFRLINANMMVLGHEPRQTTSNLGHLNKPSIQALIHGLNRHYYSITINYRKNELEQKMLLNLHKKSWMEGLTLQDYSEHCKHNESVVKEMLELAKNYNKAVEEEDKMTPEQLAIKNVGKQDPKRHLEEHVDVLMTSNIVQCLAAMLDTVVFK
SUMO1 PPI mod – alters human SUMO1 binding to SIM partners; actives 0.33% (n = 360,000); inhibition, % at 20 µM; AID 602429; SUMO1 binding to a labelled peptide, TR-FRET, 1 h; in the data active = inhibition above about 37%
Target sequence (P63165 whole entry, looked up): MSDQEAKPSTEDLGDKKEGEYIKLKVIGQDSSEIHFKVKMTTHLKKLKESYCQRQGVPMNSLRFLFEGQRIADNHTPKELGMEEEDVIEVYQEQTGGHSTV
STEP inh – inhibitors of human striatal-enriched phosphatase STEP; P54829; inhibition, % at 20 µM; recombinant STEP, OMFP fluorogenic substrate, fluorescence; actives 0.25% (n = 360,000); AID 588621;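 active = inhibition at 20 µM, scaled per plate between control wells, above about 37%, limit read from the data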;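 note: 0% = DMSO with enzyme and substrate and 100% = substrate only without enzyme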
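System: isolated STEP enzyme; schedule: 20 min enzyme reaction at room temperature, protected from light; medium: Bis-Tris buffer pH 6.0, 2.5 mM DTT, 0.005% Tween 20; signal: fluorescence, 480/540 nm; dosing: single compound dose of 20 µM, 1% DMSO final; also added: OMFP substrate, 25 µM final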
Scp-1 inhibitor – blocks human Scp-1 phosphatase activity; inhibition, % at 20 µM; AID 493091; Recombinant Scp1, phosphopeptide, malachite green phosphate absorbance; actives 0.88% (n = 340,000); Q9GZU7;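 active = inhibition above about 50% at 20 µM, limit read from the data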;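 note: plate controls were DMSO wells with enzyme for no effect and wells lacking enzyme for full effect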
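Test system: SCP-1 phosphatase catalytic domain, residues 76-261 | Compound dosing: One concentration, 20 µM, with 1.0% DMSO | Schedule: 45 min room-temperature reaction, 5 min colour, 30 min stabiliser | Detection: Absorbance at 630 nm | Read-out basis: % inhibition of SCP-1 phosphate liberation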
Scp1 confirm – Scp-1 (human) inhibition, single-dose confirmed | inhibition, % at 20 µM | actives 61% (n = 2,500) | recombinant SCP-1 catalytic domain, phosphate release, malachite green absorbance | shares compounds with Scp-1 inhibitor;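 active = inhibition of at least 30% at 20 µM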;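 note: plate controls were DMSO with enzyme for no effect and buffer wells lacking enzyme for full effect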
MG interference – colorimetric interference in Scp-1 counter-screen; shares compounds with Scp-1 inhibitor; Colorimetric interference counterscreen, malachite green absorbance 630 nm; apparent inhibition (interference), % at 20 µM; 2,500 tested, under 10 active;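 active = inhibition of at least 30% at 20 µM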;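 note: compounds added after enzyme reaction finished so only phosphate colour detection is probed; plate controls were DMSO wells with completed Scp-1 reaction for no effect and substrate wells lacking enzyme for full effect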
Scp-1 Tm shift – binds human Scp-1, shifting its melting temperature | shares compounds with Scp-1 inhibitor | Recombinant SCP1, Sypro Orange thermal shift Tm | thermal shift relative to vanadate control, % at 40 µM | actives 25% (n = 1,500);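 active = substances whose mean melting-temperature shift, as a percentage of the reference inhibitor's shift, reaches about 5.3%, limit read from the data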;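 note: 0% = Tm of DMSO wells and 100% = Tm with sodium orthovanadate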
DNMT1 confirm – confirmation of human DNMT1 inhibitors | actives 8% (n = 2,300) | AID 602385 | shares compounds with DNMT1 inh | DNMT1 molecular beacon HinP1I cleavage, fluorescence | inhibition, % at 10 µM;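 active = average inhibition of at least 30% in the single-concentration confirmation test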
Beacon interf – counter-screen for DNMT1 inhibitors: spectral interference. shares compounds with DNMT1 inh. DNMT1 molecular beacon spectral interference counterscreen, fluorescence 485/520. activation (fluorescence interference), % at 10 µM. actives 1% (n = 2,300);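 active = activation of at least 30% at 10 µM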;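 note: DNMT1 catalytic domain with a HinP1I cleavage step and a FAM/dabcyl DNA beacon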
Rpn11 inh conf – Rpn11 inhibition confirmation, single concentration. purified human 26S proteasome, Ub4-pepOG fluorescence polarization; proteasome pretreated with epoxomicin. inhibition, % at 20 µM. actives 29% (n = 1,900). AID 602318. shares compounds with Rpn11 inh
MMP-2 inh – blocks human MMP-2, flagging nonselective RPN11 hits. shares compounds with Rpn11 inh. recombinant MMP-2, FRET peptide cleavage fluorescence. inhibition, % at 20 µM. actives 4% (n = 1,900);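 note: human MMP-2 activated beforehand with APMA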
Thrombin FP – blocks bovine thrombin, flagging nonselective RPN11 hits; shares compounds with Rpn11 inh; bovine thrombin cleavage of Ub4-pepOG, fluorescence polarization; inhibition, % at 20 µM; actives 13% (n = 1,900); AID 602333;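 active = mean inhibition at least 40% at 20 µM, or signal 3 deviations below plate average, so some actives read negative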;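 note: plate controls were thrombin with DMSO for no effect and buffer wells lacking thrombin for full effect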
STEP inh conf – confirmation of human STEP phosphatase inhibitors. actives 32% (n = 520). shares compounds with STEP inh. inhibition, % at 20 µM. AID 623866. recombinant STEP, OMFP fluorogenic substrate, fluorescence; call rule not given here;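 note: 0% = enzyme with substrate plus DMSO and 100% = substrate without enzyme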
* marks the source's active call; other numbers are inactive results; x = no result given. Only some compounds are listed: those with a hit (about 2.3% of all), similar ones and a draw of the others. Cut-off read from the data, not from the text of the source, unless noted: active = inhibition above about 40%; inactive = the rest.

SMILES	LMPTP block	DNMT1 inh	Rpn11 inh	SUMO1 PPI mod	STEP inh	Scp-1 inhibitor	Scp1 confirm	MG interference	Scp-1 Tm shift	STEP inh conf	others
CC(C)C(=O)N1CCCC1(C)C(=O)Nc1cccc(Oc2ccccc2)c1 (stereo unspecified)	-0.4	1.9	-8.5	4.0	2.7	x	x	x	x	x
COc1cccc(CC2(CO)CCCN(Cc3cc(F)ccc3-n3cccn3)C2)c1 (stereo unspecified)	0.3	2.3	3.2	0.8	-1.1	3.5	x	x	x	x
O=C(N/N=C/c1cc2ccccc2nc1Cl)/C(=C/c1cccs1)NC(=O)c1ccccc1	-2.5	-7.9	52.0*	9.2	13.7	98.7*	34.8*	-7.9	3.0	x	Rpn11 inh conf=18.9;MMP-2 inh=-174.7;Thrombin FP=15.0
C=CC#CC1(O)CC(C)N(C)CC1C (stereo unspecified)	0.7	9.2	-2.2	-1.6	-2.9	3.9	x	x	x	x
CCOC(=O)N=Nc1c(O)n(CC(=O)OC)c2ccccc12	-2.0	-1.5	-0.9	-16.6	-0.4	4.6	x	x	x	x
O=C(N/N=C/c1ccc(Br)s1)c1cccc([N+](=O)[O-])c1	90.7*	71.0*	x	30.7	94.3*	99.1*	76.4*	-13.9	1.0	56.3*	DNMT1 confirm=1.2;Beacon interf=-0.5
COc1ccc2cc3c(N)nn(C(=O)c4cccc(F)c4)c3nc2c1	25.9	42.6	x	85.2*	95.6*	96.3*	60.4*	-16.4	-21.5	21.3*
CC(Oc1cccc(Cl)c1)C(=O)Nc1ccncc1 (stereo unspecified)	-2.0	0.8	-1.9	2.2	-0.5	1.2	x	x	x	x
O=C(Cn1nnc(-c2ccc(NC(=O)c3ccccc3F)cc2)n1)NCc1ccc(F)cc1	38.7	77.4*	14.4	6.1	65.4*	52.3*	67.9*	-15.3	8.1*	19.7	DNMT1 confirm=1.0;Beacon interf=-3.8
O=c1c(C=Nc2ccc(Cl)cc2)c[nH]n1-c1cccc(Cl)n1	61.6*	75.0*	25.3	-9.3	79.3*	102.2*	99.0*	-0.5	-3.0	1.6	DNMT1 confirm=2.1;Beacon interf=-6.3
CCN(CC)c1ccc(/C=C(\C#N)C(N)=S)cc1	15.8	0.8	x	-156.8	-2.9	10.5	x	x	x	x
Cc1ccc(NC(=O)CN2C(=O)S/C(=C\c3ccc(OCC(=O)O)c(Br)c3)C2=O)cc1	2.9	33.2	-3.0	1.0	71.2*	71.6*	58.4*	-16.4	1.3	60.5*
COCCN1CCN(C(=O)c2ccc3oc(CCc4ccccc4)nc3c2)CC1	-0.9	1.1	-8.1	5.9	-5.1	-5.5	x	x	x	x
